Results on 11 molecules are retold here after ChEMBL document CHEMBL2331240, “Focused library development of 2-phenylacrylamides as broad spectrum cytotoxic agents” (2013).

Activity calls are given as the source filed them. The rule behind the calls is not given here.

In one test the test system is MCF7. Put plainly: Cytotoxicity against human MCF7 cells assessed as growth inhibition at 25 uM measured after 72 hrs by MTT assay. The format is functional. The settings on record: for inhibition of growth at 25 µM: MCF7, 72 h, read-out: GI. In outline: (§1)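 Log-phase cells were plated in duplicate at 2500–4000 cells/well in DMEM with 10% FBS, glutamine and antibiotics, at 37 °C under 5% CO2. Drug was added 24 h after plating from a 40 mM DMSO stock, to a final 25 μM. After 72 h exposure, MTT was read at 540 nm and % growth inhibition was calculated, with 100% meaning total growth inhibition.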
In general terms: Tetrazolium dyes change colour on reduction, which living cells bring about.

Another test has as its system SW480. Put plainly: Cytotoxicity against human SW480 cells assessed as growth inhibition at 25 uM measured after 72 hrs by MTT assay. Format: functional. The settings on record: for inhibition of growth at 25 µM: SW480, 72 h, read-out: GI. Summed up: as §1
In another test the test system is A2780. Put plainly: Cytotoxicity against human A2780 cells assessed as growth inhibition at 25 uM measured after 72 hrs by MTT assay. The format is functional. Summed up: as §1
The next test deals with MIA. Put plainly: Cytotoxicity against human MIA cells assessed as growth inhibition at 25 uM measured after 72 hrs by MTT assay. Format: functional. In outline: as §1
Another test concerns HT-29. Nature of the test: Cytotoxicity against human HT-29 cells assessed as growth inhibition at 25 uM measured after 72 hrs by MTT assay. The format is functional, cell-based. Summed up:
as §1

The test system of the next test is SMA. Put plainly: Cytotoxicity against mouse SMA cells assessed as growth inhibition at 25 uM measured after 72 hrs by MTT assay.
The test system of another test is A-431. Nature of the test: Cytotoxicity against human A431 cells assessed as growth inhibition at 25 uM measured after 72 hrs by MTT assay. Format: functional, cell-based. In outline:
as §1

In a further test the test system is DU-145. Put plainly: Cytotoxicity against human DU145 cells assessed as growth inhibition at 25 uM measured after 72 hrs by MTT assay. Format: functional, cell-based. Summed up: as §1
In a further test the test system is SJ-G2. Put plainly: Cytotoxicity against human SJ-G2 cells assessed as growth inhibition at 25 uM measured after 72 hrs by MTT assay. Format: functional, cell-based. Summed up:
as §1

A further test relates to NCI-H460. Put plainly: Cytotoxicity against human H460 cells assessed as growth inhibition at 25 uM measured after 72 hrs by MTT assay. Format: functional, cell-based. In outline: as §1
The subject of the next test is BE(2)-C. Nature of the test: (§2) Cytotoxicity against human BE(2)-C cells assessed as growth inhibition at 25 uM measured after 72 hrs by MTT assay. Format: functional. In outline: as §1
Test [1] in a line: as §2. Format: functional. The settings on record: read-out: GI. Summed up:
as §1

Take `N#C/C(=C\c1ccc(O)cc1)C(=O)c1ccc[nH]1`: the “growth inhibition (GI)” value with MCF7, in the test with SW480, in the test on A2780, in the test with MIA, in the test with HT-29 and in the test on SMA was “inactive” in each case. The “growth inhibition (GI)” value in the test on A-431, in the test with DU-145, with SJ-G2, in the test on NCI-H460 and in the test on BE(2)-C was “inactive” in each case.

For the molecule `N#C/C(=C\c1ccc2ccccc2c1)C(=O)c1c[nH]c2ccccc12`, in the test on MCF7, the inhibition of growth at 25 µM came to 40%. Further, the “growth inhibition (GI)” value with SW480, in the test on A2780, in the test with MIA, in the test on HT-29, in the test on SMA and with A-431 was “inactive” throughout. Moreover, the “growth inhibition (GI)” value in the test with DU-145, in the test with SJ-G2, in the test with NCI-H460 and with BE(2)-C was “inactive” throughout.

Regarding `N#C/C(=C\c1ccc(Cl)c(Cl)c1)C(=O)c1c[nH]c2ccccc12`, the inhibition of growth at 25 µM with MCF7 stood at 42%; with SW480, 33%; with A2780 (A2780, 72 h, read-out: GI), 32%; in test [1] it was 33%. Moreover, the “growth inhibition (GI)” value in the test on MIA, in the test with HT-29, in the test on SMA, with A-431, in the test with DU-145 and in the test with SJ-G2 was “inactive” throughout. In addition, the “growth inhibition (GI)” value with NCI-H460 was “inactive”.

`N#C/C(=C\c1ccc(O)cc1)C(=O)c1c[nH]c2ccccc12`: the “growth inhibition (GI)” value in the test on MCF7, in the test with SW480, with A2780, in the test with MIA, in the test on HT-29 and with SMA was “inactive” each time. Also, the “growth inhibition (GI)” value in the test on A-431, with DU-145, in the test with SJ-G2, in the test with NCI-H460 and with BE(2)-C was “inactive” each time.

With `N#C/C(=C\c1c[nH]c2ccccc12)C(=O)c1ccc[nH]1`, the inhibition of growth at 25 µM stood at 56% with MCF7, 43% in the test with SW480 and 49% in test [1]. Besides, the “growth inhibition (GI)” value with A2780, in the test with MIA, with HT-29, with SMA, in the test with A-431 and in the test on DU-145 was “inactive” in each case. In addition, the “growth inhibition (GI)” value in the test with SJ-G2 and in the test on NCI-H460 was “inactive” in each case.

On to `N#C/C(=C\c1ccc2ccccc2c1)C(=O)c1ccc[nH]1`, for which the “growth inhibition (GI)” value in the test on MCF7, with SW480, in the test on A2780, with MIA, in the test with HT-29 and in the test with SMA was “inactive” in each case. Further, the “growth inhibition (GI)” value in the test on A-431, in the test with DU-145, in the test with SJ-G2, in the test with NCI-H460 and in the test with BE(2)-C was “inactive” in each case.

Consider `N#C/C(=C\c1ccc(C(F)(F)F)cc1)C(=O)c1ccc[nH]1`, for which the “growth inhibition (GI)” value in the test on MCF7, with SW480, with A2780, in the test on MIA, in the test on HT-29 and in the test with SMA was “inactive” throughout. For the same molecule, the “growth inhibition (GI)” value in the test on A-431, in the test with DU-145, in the test with SJ-G2, in the test on NCI-H460 and in the test with BE(2)-C was “inactive” each time.

Take `COc1ccc(/C=C(\C#N)C(=O)NCc2ccc(OC)cc2)cc1`: the “growth inhibition (GI)” value with MCF7, with SW480, with A2780, in the test with MIA, in the test with HT-29 and in the test with SMA was “inactive” each time. In addition, the “growth inhibition (GI)” value in the test with A-431, in the test on DU-145, with SJ-G2, with NCI-H460 and with BE(2)-C was “inactive” throughout.

As for `Cc1ccc(/C=C(\C#N)C(=O)c2ccc[nH]2)cc1`, the “growth inhibition (GI)” value in the test on MCF7, in the test on SW480, in the test on A2780, in the test on MIA, in the test on HT-29 and in the test on SMA was “inactive” each time. The “growth inhibition (GI)” value in the test with A-431, in the test on DU-145, in the test on SJ-G2, in the test with NCI-H460 and with BE(2)-C was “inactive” in each case.

Regarding `N#C/C(=C\c1ccc(C(F)(F)F)cc1)C(=O)c1c[nH]c2ccccc12`, the “growth inhibition (GI)” value with MCF7, with SW480, in the test with A2780, with MIA, in the test on HT-29 and in the test with SMA was “inactive” each time. Moreover, the “growth inhibition (GI)” value in the test on A-431, with DU-145, with SJ-G2, in the test with NCI-H460 and in the test on BE(2)-C was “inactive” each time.

With `COc1ccc(CNC(=O)/C(C#N)=C/c2ccc(O)cc2)cc1`, the “growth inhibition (GI)” value with MCF7, with SW480, in the test on A2780, in the test on MIA, with HT-29 and in the test on SMA was “inactive” each time. Further, the “growth inhibition (GI)” value with A-431, in the test with DU-145, in the test with SJ-G2, with NCI-H460 and in the test on BE(2)-C was “inactive” in each case.
